In ChEMBL document CHEMBL1153312, “Discovery of substituted 2,4,4-triarylimidazoline derivatives as potent and selective neuropeptide Y Y5 receptor antagonists” (Bioorg Med Chem Lett, 2009):

Legend:
[1] = molecular target: T1, Neuropeptide Y receptor type 5 (Homo sapiens, UniProt Q15761); assay: Displacement of [125I]PYY from human recombinant neuropeptide Y5 receptor expressed in thymidine kinase-deficient mouse LM cells; assay type: cell-based
T1 sequence (Q15761 whole entry): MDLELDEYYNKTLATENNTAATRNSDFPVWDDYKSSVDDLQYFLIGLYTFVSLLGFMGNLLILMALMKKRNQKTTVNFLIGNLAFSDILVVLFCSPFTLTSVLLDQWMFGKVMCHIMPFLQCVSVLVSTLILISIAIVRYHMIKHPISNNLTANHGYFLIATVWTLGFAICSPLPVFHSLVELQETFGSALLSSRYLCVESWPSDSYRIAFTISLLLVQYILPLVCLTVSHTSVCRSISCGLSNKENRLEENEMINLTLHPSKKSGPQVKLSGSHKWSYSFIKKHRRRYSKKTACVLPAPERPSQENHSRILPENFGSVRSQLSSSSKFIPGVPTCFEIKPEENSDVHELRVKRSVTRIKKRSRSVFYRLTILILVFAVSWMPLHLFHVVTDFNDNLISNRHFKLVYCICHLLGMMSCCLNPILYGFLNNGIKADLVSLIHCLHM
How it was run: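 [125I]PYY displacement in membranes of LMtk- cells expressing recombinant human Y5 receptor; IC50 determined.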

[2] = Ratio of drug level in cerebrospinal fluid to brain of Sprague-Dawley rat at 10 mg/kg, po after 2 hrs; assay type: ADME, organism-based, CSF/Brain; parameters: dose 10 mg/kg, route oral; conditions: in vivo
How it was run: (§1)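 Rats dosed orally at 10 mg/kg; plasma, brain (nmol/g) and CSF levels measured 2 h post-dose. Brain-to-plasma and CSF-to-brain ratios were calculated from these levels.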

[3] = molecular target: T2, Neuropeptide Y receptor type 1 (Homo sapiens) (UniProt P25929); assay: Binding affinity to human neuropeptide Y1 receptor
T2 sequence (whole entry): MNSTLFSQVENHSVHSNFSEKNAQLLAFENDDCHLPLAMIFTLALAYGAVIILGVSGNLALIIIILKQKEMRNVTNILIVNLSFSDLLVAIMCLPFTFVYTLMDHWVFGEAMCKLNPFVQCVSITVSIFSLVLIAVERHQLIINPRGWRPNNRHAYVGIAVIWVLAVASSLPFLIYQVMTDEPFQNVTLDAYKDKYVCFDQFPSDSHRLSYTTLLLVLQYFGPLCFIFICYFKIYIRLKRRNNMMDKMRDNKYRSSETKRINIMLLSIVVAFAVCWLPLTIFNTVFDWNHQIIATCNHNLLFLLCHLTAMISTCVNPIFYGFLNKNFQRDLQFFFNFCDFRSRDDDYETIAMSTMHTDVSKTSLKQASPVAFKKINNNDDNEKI

[4] = Plasma concentration in Sprague-Dawley rat at 10 mg/kg, po after 2 hrs; assay type: ADME, organism-based; parameters: dose 10 mg/kg, route oral; how it was run: as §1
Rattus norvegicus [5] = assay: Inhibition of D-Trp34NPY-induced food intake in Sprague-Dawley rat at 3 mg/kg, po administered 2 hrs before D-Trp34NPY challenge measured for 2 hrs; assay type: functional; parameters: scale not given: the % may be the effect or the level left
How it was run: (§2)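 Oral dosing 2 h before third-ventricle injection of D-Trp34NPY, with artificial CSF as vehicle control. Cumulative food intake was recorded over the following 2 h. Data are mean ± SEM, n = 7–8, with P < 0.05 versus the agonist-only group.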

[6] = Ratio of drug level in brain to plasma of Sprague-Dawley rat at 10 mg/kg, po after 2 hrs; assay type: ADME, organism-based; parameters: dose 10 mg/kg, route oral; conditions: read-out: BPR; how it was run: as §1
[7] = molecular target: T3, Neuropeptide Y receptor type 2 (Homo sapiens) (UniProt P49146); assay: Binding affinity to human neuropeptide Y2 receptor
T3 sequence (whole entry): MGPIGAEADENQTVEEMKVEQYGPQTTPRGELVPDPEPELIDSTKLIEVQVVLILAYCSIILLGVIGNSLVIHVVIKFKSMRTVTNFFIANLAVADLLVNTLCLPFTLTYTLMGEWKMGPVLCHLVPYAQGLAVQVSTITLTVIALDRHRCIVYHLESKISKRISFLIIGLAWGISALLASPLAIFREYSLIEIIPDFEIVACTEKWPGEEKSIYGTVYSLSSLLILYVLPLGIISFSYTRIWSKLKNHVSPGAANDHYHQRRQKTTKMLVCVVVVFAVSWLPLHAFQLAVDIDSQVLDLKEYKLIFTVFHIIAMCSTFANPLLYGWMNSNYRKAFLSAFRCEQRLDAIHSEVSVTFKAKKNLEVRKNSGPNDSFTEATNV

Rattus norvegicus [8] = assay: Inhibition of D-Trp34NPY-induced food intake in Sprague-Dawley rat at 30 mg/kg, po administered 2 hrs before D-Trp34NPY challenge measured for 2 hrs; assay type: functional; parameters: scale not given: the % may be the effect or the level left; how it was run: as §2
Rattus norvegicus [9] = assay: Inhibition of D-Trp34NPY-induced food intake in Sprague-Dawley rat at 10 mg/kg, po administered 2 hrs before D-Trp34NPY challenge measured for 2 hrs; assay type: functional; parameters: scale not given: the % may be the effect or the level left; how it was run: as §2
[10] = Drug level in Sprague-Dawley rat cerebrospinal fluid at 10 mg/kg, po after 2 hrs; assay type: ADME, organism-based; parameters: dose 10 mg/kg, route oral; conditions: read-out: Drug uptake; how it was run: as §1
[11] = molecular target: T1, Neuropeptide Y receptor type 5; assay: Antagonist activity at human recombinant neuropeptide Y5 receptor expressed in thymidine kinase-deficient mouse LM cells assessed as inhibition of neuropeptide-induced increase in intracellular calcium level; assay type: functional, cell-based
Brain = assay: Drug level in Sprague-Dawley rat brain at 10 mg/kg, po after 2 hrs; assay type: ADME, organism-based; parameters: dose 10 mg/kg, route oral; conditions: in vivo; how it was run: as §1
[12] = molecular target: Neuropeptide Y receptor type 4 (Homo sapiens) (UniProt P50391); assay: Binding affinity to human neuropeptide Y4 receptor
Neuropeptide Y receptor type 4 (Homo sapiens), sequence (P50391 whole entry): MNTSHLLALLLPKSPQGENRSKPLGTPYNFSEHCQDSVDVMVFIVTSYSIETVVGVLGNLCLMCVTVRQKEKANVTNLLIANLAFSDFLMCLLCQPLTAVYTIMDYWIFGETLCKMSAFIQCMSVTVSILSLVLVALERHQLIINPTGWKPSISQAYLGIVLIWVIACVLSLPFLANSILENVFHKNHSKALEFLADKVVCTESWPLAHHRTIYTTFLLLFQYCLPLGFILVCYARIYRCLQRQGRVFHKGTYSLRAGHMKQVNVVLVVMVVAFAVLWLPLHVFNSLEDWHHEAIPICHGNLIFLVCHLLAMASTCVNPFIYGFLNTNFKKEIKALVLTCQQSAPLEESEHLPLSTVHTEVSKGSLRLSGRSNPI

Row | Compound | IC50 [1] | also measured
1 | COC(=O)c1cccc(C2=NC(c3ccc(F)cc3)(c3ccc(F)cc3)CN2)c1 | 270 nM | –
2 | Fc1ccc(C2(c3ccc(F)cc3)CNC(c3ccc(Cl)cc3)=N2)cc1 | 130 nM | –
3 | c1ccc(C2=NC(c3ccccc3)(c3ccccc3)CN2)cc1 | 54 nM | –
4 | Fc1ccc(C2(c3ccc(F)cc3)CNC(c3ccsc3)=N2)cc1 | 93 nM | –
5 | Fc1ccc(C2(c3ccc(F)cc3)CNC(c3cccnn3)=N2)cc1 | 560 nM | –
6 | Fc1ccc(C2(c3ccc(F)cc3)CNC(c3ccc(C(F)(F)F)cc3)=N2)cc1 | 160 nM | –
7 | CN(C)c1cccc(C2=NC(c3ccc(F)cc3)(c3ccc(F)cc3)CN2)c1 | > 1000 nM | –
8 | Fc1ccc(C2(c3ccc(F)cc3)CNC(c3cccs3)=N2)cc1 | 54 nM | –
9 | Fc1ccc(C2(c3ccc(F)cc3)CNC(c3ccccn3)=N2)cc1 | 160 nM | –
10 | OCc1cccc(C2=NC(c3ccc(F)cc3)(c3ccc(F)cc3)CN2)c1 | 59 nM | –
11 | Fc1ccc(C2(c3ccc(F)cc3)CNC(c3ccncc3)=N2)cc1 | 160 nM | –
12 | Fc1ccc(C2(c3ccc(F)cc3)CNC(c3ncccn3)=N2)cc1 | 350 nM | –
13 | Nc1cccc(C2=NC(c3ccc(F)cc3)(c3ccc(F)cc3)CN2)c1 | 300 nM | –
14 | Fc1ccc(C2(c3ccc(F)cc3)CNC(c3ccccc3Cl)=N2)cc1 | 630 nM | –

Now those with a lower IC50 [1], led by results:

Row | IC50 [1] | Compound | also measured
15 | 51 nM | COc1cccc(C2=NC(c3ccc(F)cc3)(c3ccc(F)cc3)CN2)c1 | –
16 | 47 nM | Fc1ccc(C2(c3ccc(F)cc3)CNC(c3cncnc3)=N2)cc1 | –
17 | 44 nM | CC(=O)c1cccc(C2=NC(c3ccc(F)cc3)(c3ccc(F)cc3)CN2)c1 | –
18 | 39 nM | N#Cc1cccc(C2=NC(c3ccc(F)cc3)(c3ccc(F)cc3)CN2)n1 | –
19 | 32 nM | Fc1ccc(C2(c3ccc(F)cc3)CNC(c3ccccc3)=N2)cc1 | –
20 | 30 nM | Cc1cccc(C2=NC(c3ccc(F)cc3)(c3ccc(F)cc3)CN2)c1 | –
21 | 17 nM | N#Cc1cncc(C2=NC(c3ccc(F)cc3)(c3ccc(F)cc3)CN2)c1 | –
22 | 10 nM | Fc1ccc(C2(c3ccc(F)cc3)CNC(c3cccc(F)c3)=N2)cc1 | –
23 | 9.2 nM | CS(=O)(=O)c1cccc(C2=NC(c3ccc(F)cc3)(c3ccc(F)cc3)CN2)c1 | –
24 | 8.7 nM | O=Cc1cccc(C2=NC(c3ccc(F)cc3)(c3ccc(F)cc3)CN2)c1 | –
25 | 8.1 nM | O=c1cccc(C2=NC(c3ccc(F)cc3)(c3ccc(F)cc3)CN2)[nH]1 | –
26 | 7.2 nM | Fc1ccc(C2(c3ccc(F)cc3)CNC(c3cccnc3)=N2)cc1 | –
27 | 6.2 nM | Fc1ccc(C2(c3ccc(F)cc3)CNC(c3cccc(C(F)(F)F)c3)=N2)cc1 | –
28 | 5.4 nM | Fc1ccc(C2(c3ccc(F)cc3)CNC(c3cccc(Cl)c3)=N2)cc1 | –
29 | 4.8 nM | Fc1ccc(C2(c3ccc(F)cc3)CNC(c3cccc(Br)c3)=N2)cc1 | –
30 | 4.8 nM | N#Cc1cc(C2=NC(c3ccc(F)cc3)(c3ccc(F)cc3)CN2)ccn1 | –
31 | 4.3 nM | O=[N+]([O-])c1cccc(C2=NC(c3ccc(F)cc3)(c3ccc(F)cc3)CN2)c1 | –
32 | 4.3 nM | Fc1ccc(C2(c3ccc(F)cc3)CNC(c3cnccn3)=N2)cc1 | Ratio [2]: 0.01; Activity [3]: > 10 µM; concentration at 2 h [4]: 1200 nM; Activity (Rattus norvegicus [5]): 20%; Kp at 2 h [6]: 4.9; Activity [7]: > 10 µM; Activity (Rattus norvegicus [8]): 60%; Activity (Rattus norvegicus [9]): 42%; concentration at 2 h [10]: 64 nM; IC50 [11]: 2.4 nM; Drug uptake (Brain): 5.9 nmol/g; Activity [12]: > 10 µM
33 | 2.7 nM | N#Cc1cccc(C2=NC(c3ccc(F)cc3)(c3ccc(F)cc3)CN2)c1 | Ratio [2]: 0.003; concentration at 2 h [4]: 1400 nM; Kp at 2 h [6]: 5.8; concentration at 2 h [10]: 27 nM; Drug uptake (Brain): 8.1 nmol/g
34 | 2 nM | N#Cc1ccnc(C2=NC(c3ccc(F)cc3)(c3ccc(F)cc3)CN2)c1 | Ratio [2]: 0.004; concentration at 2 h [4]: 1300 nM; Kp at 2 h [6]: 4.9; concentration at 2 h [10]: 25 nM; Drug uptake (Brain): 6.4 nmol/g
